The source of these data is paper PMC10500580 (ACS Omega, 2023).

Structures are written as SMILES.

The nature of one test: Antioxidant. The conditions noted are these: read-out: IC50 antioxidant activity; DPPH, absorbance at 517 nm. The essentials: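 Test compound stocks at 22 mg/mL, diluted to working concentrations. DPPH radical was prepared at 4 mg per 100 mL pure methanol. Sample dilution and DPPH solution were mixed 1:2 by volume and left undisturbed overnight. Ascorbic acid in water served as the reference and was treated the same way. Absorbance was read at 517 nm, in triplicate.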

The target in a further test is T1, α-amylase (Homo sapiens, UniProt P04746).
T1 sequence (P04746 16-511): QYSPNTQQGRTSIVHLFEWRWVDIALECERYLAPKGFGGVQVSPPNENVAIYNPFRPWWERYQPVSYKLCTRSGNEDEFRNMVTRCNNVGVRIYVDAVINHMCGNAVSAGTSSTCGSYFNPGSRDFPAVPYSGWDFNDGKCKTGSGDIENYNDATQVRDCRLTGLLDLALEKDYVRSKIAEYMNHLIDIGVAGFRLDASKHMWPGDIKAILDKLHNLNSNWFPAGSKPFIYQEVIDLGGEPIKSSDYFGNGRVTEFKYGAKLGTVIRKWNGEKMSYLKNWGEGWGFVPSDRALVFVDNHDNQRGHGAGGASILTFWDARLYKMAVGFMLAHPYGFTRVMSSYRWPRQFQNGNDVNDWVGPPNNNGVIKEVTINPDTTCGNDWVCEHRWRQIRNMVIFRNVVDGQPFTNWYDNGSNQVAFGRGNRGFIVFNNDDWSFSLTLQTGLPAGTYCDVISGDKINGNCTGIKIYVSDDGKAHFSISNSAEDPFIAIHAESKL
In words: In vitro antidiabetic. Format: biochemical.

Regarding `C=CCOC(=O)c1ccccc1C(=O)OCC` [HR3, 1-allyl 2-ethyl phthalate], in the test “Antioxidant”, the IC50 (usually the concentration at which inhibition is half-maximal) was 15.1 µM.

`CC(C)CCCCCOC(=O)c1ccccc1C(=O)OCCCCCC(C)C` [HR5, bis (6-methylheptyl) phthalate]: the IC50 on α-amylase was 11.7 µM; in the test “Antioxidant”, 15.6 µM. Moreover, the “inhibition against diabetes (in words)” value against α-amylase (conclusion, qualitative grade) is “excellent inhibition”.
